Calls of active or inactive are those of the source. The calls are words filed in the database; no cut-off is given here.
Experiments:
[1] = Neurological toxicity in intraperitoneally dosed Swiss albino mouse assessed as motor impairment after 0.5 hrs by rotarod test; format: organism-based; settings: in vivo, ip, read-out: MTD50
[2] = test system: Mus musculus; assay: Anticonvulsant activity in Swiss albino mouse assessed as reduction in electrical stimulus-induced seizures at 300 mg/kg, ip after 0.5 hrs by maximal electroshock seizure test; format: functional, organism-based; set-up: dose 300 mg/kg
Outline: (§1)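 Adult male Swiss albino mice; test agents given i.p. at 30, 100 and 300 mg/kg, with animals examined 0.5 h and 4.0 h after injection. Value is the minimal dose protecting half or more of the mice; a dash means no activity at 300 mg/kg.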

[3] = Neurological toxicity in intraperitoneally dosed Swiss albino mouse assessed as motor impairment after 4 hrs by rotarod test; format: organism-based; settings: in vivo, ip, read-out: MTD50
[4] = test system: Mus musculus; assay: Anticonvulsant activity in intraperitoneally dosed Swiss albino mouse assessed as reduction in clonic seizures after 4 hrs by subcutaneous pentylenetetrazole seizure test; format: functional; outline: as §1
[5] = test system: Mus musculus; assay: Anticonvulsant activity in Swiss albino mouse assessed as reduction in clonic seizures at 300 mg/kg, ip after 0.5 hrs by subcutaneous pentylenetetrazole seizure test; format: functional, organism-based; set-up: dose 300 mg/kg; outline: as §1
[6] = test system: Mus musculus; assay: Anticonvulsant activity in intraperitoneally dosed Swiss albino mouse assessed as reduction in electrical stimulus-induced seizures after 4 hrs by maximal electroshock seizure test; format: functional; outline: as §1
[7] = test system: Mus musculus; assay: Anticonvulsant activity in Swiss albino mouse assessed as reduction in clonic seizures at 300 mg/kg, ip after 4 hrs by subcutaneous pentylenetetrazole seizure test; format: functional, organism-based; set-up: dose 300 mg/kg; outline: as §1
[8] = test system: Mus musculus; assay: Anticonvulsant activity in intraperitoneally dosed Swiss albino mouse assessed as reduction in electrical stimulus-induced seizures after 0.5 hrs by maximal electroshock seizure test; format: functional; outline: as §1
[9] = test system: Mus musculus; assay: Toxicity in Swiss albino mouse assessed as induction of death following tonic extension at 300 mg/kg, ip after 4 hrs during maximal electroshock seizure test; format: organism-based; set-up: dose 300 mg/kg, route intraperitoneal; settings: in vivo
[10] = test system: Mus musculus; assay: Neurological toxicity in Swiss albino mouse assessed as motor impairment at 300 mg/kg, ip after 0.5 hrs by rotarod test; format: organism-based; set-up: dose 300 mg/kg, route intraperitoneal; settings: in vivo
Outline: (§2)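 Adult male Swiss albino mice dosed i.p. at 30, 100 and 300 mg/kg, examined at 0.5 h and 4.0 h. Neurotoxicity is scored as failure to hold onto the rotating rod, with three successive trials. Value is the minimal dose active in half or more of the mice.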

[11] = test system: Mus musculus; assay: Toxicity in Swiss albino mouse assessed as induction of death following tonic extension at 300 mg/kg, ip after 0.5 hrs during maximal electroshock seizure test; format: organism-based; set-up: dose 300 mg/kg, route intraperitoneal; settings: in vivo
[12] = test system: Mus musculus; assay: Neurological toxicity in Swiss albino mouse assessed as motor impairment at 300 mg/kg, ip after 4 hrs by rotarod test; format: organism-based; set-up: dose 300 mg/kg, route intraperitoneal; settings: in vivo; outline: as §2
[13] = test system: Mus musculus; assay: Anticonvulsant activity in Swiss albino mouse assessed as reduction in electrical stimulus-induced seizures at 300 mg/kg, ip after 4 hrs by maximal electroshock seizure test; format: functional, organism-based; set-up: dose 300 mg/kg; outline: as §1
[14] = test system: Mus musculus; assay: Anticonvulsant activity in intraperitoneally dosed Swiss albino mouse assessed as reduction in clonic seizures after 0.5 hrs by subcutaneous pentylenetetrazole seizure test; format: functional; outline: as §1
[15] = test system: Mus musculus; assay: Toxicity in Swiss albino mouse assessed as induction of sedation at 100 mg/kg, ip after 0.5 hrs during maximal electroshock seizure test; format: organism-based; set-up: dose 100 mg/kg, route intraperitoneal; settings: in vivo
[16] = test system: Mus musculus; assay: Reduction in nitric oxide level in brain of Swiss albino mouse model of pentylenetetrazole-induced kindling related chronic epilepsy at 10 to 30 mg/kg, ip administered daily for 5 weeks followed by injection of 30 mg/kg, ip PTZ on every alternate day till full kindling development by Griess reagent based assay; format: functional, organism-based
Outline: (§3)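 PTZ-kindled mice (30 mg/kg i.p. on alternate days for 5 weeks) receive i.p. treatment (5, 10, 20, 30 mg/kg) for 35 days. At the end, mice are killed under ether and brains stored at -20 °C for up to 10 h. Readouts are GSH (µg/g wet tissue), MDA (nmol/µg protein), GSH-Px (U/g protein) and NO (µmol/g protein). n = 8 per group (PTZ group n = 6); mean ± SEM, ANOVA with Tukey's test.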

[17] = test system: Mus musculus; assay: Anticonvulsant activity in Swiss albino mouse model of pentylenetetrazole-induced kindling related chronic epilepsy assessed as reduction in seizure severity score by at 10 to 30 mg/kg, ip administered daily for 5 weeks followed by injection of 30 mg/kg, ip PTZ on every alternate day till full kindling development; format: functional, organism-based
Outline: (§4)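 Adult male Swiss albino mice are randomised into seven groups (n = 8; n = 9 for PTZ-only). Treatment is i.p. for 35 days. PTZ is given at 30 mg/kg i.p. on alternate days for 5 weeks. Control mice receive saline; phenobarbital 30 mg/kg i.p. is the reference. Seizure score is rated visually each week. Data are mean ± SEM, ANOVA with Tukey's test.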

[18] = test system: Mus musculus; assay: Increase in GSH-Px level in brain of Swiss albino mouse model of pentylenetetrazole-induced kindling related chronic epilepsy at 5 to 30 mg/kg, ip administered daily for 5 weeks followed by injection of 30 mg/kg, ip PTZ on every alternate day till full kindling development; format: functional, organism-based; outline: as §3
[19] = test system: Mus musculus; assay: Reduction in MDA level in brain of Swiss albino mouse model of pentylenetetrazole-induced kindling related chronic epilepsy at 5 to 30 mg/kg, ip administered daily for 5 weeks followed by injection of 30 mg/kg, ip PTZ on every alternate day till full kindling development by spectrophotometry; format: functional, organism-based; outline: as §3
[20] = test system: Mus musculus; assay: Increase in GSH level in brain of Swiss albino mouse model of pentylenetetrazole-induced kindling related chronic epilepsy at 5 to 30 mg/kg, ip administered daily for 5 weeks followed by injection of 30 mg/kg, ip PTZ on every alternate day till full kindling development by Ellman's reagent based assay; format: functional, organism-based; outline: as §3
[21] = test system: Mus musculus; assay: Reduction in nitric oxide level in brain of Swiss albino mouse model of pentylenetetrazole-induced kindling related chronic epilepsy at 5 mg/kg, ip administered daily for 5 weeks followed by injection of 30 mg/kg, ip PTZ on every alternate day till full kindling development by Griess reagent based assay; format: functional, organism-based; outline: as §3
[22] = test system: Mus musculus; assay: Anticonvulsant activity in Swiss albino mouse model of pentylenetetrazole-induced kindling related chronic epilepsy assessed as reduction in seizure severity score by at 5 mg/kg, ip administered daily for 5 weeks followed by injection of 30 mg/kg, ip PTZ on every alternate day till full kindling development; format: functional, organism-based; outline: as §4
[23] = test system: Mus musculus; assay: Anticonvulsant activity in Swiss albino mouse model of pentylenetetrazole-induced kindling related chronic epilepsy assessed as reduction in incidence and seizure severity score by at 30 mg/kg, ip administered daily for 5 weeks followed by injection of 30 mg/kg, ip PTZ on every alternate day till full kindling development; format: functional, organism-based
Outline: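 Adult Swiss albino male mice, randomised to seven groups (n = 8; PTZ group n = 9). Test drug given i.p. over 35 days, with PTZ 30 mg/kg i.p. on alternate days for 5 weeks. Seizures scored visually each week. Mean score ± SEM compared by ANOVA with Tukey's test.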

CCOC(=O)Nc1ccc(N2CCN(C(=O)c3ccccc3)CC2)cc1
TD50 at 0.5 h [1]: 300 mg/kg | Activity [2]: inactive | TD50 at 4 h [3]: 300 mg/kg | MED50 [4]: 300 mg/kg | Activity [5]: inactive | MED50 [6]: 100 mg/kg

CCOC(=O)Nc1ccc(N2CCN(c3ccncc3)CC2)cc1
TD50 at 0.5 h [1]: 300 mg/kg | Activity [7]: inactive | MED50 [8]: 100 mg/kg | Activity [9]: Toxic | TD50 at 4 h [3]: 100 mg/kg | Activity [5]: inactive | MED50 [6]: 300 mg/kg

CCOC(=O)Nc1ccc(N2CCN(c3ncccn3)CC2)cc1
Activity [7]: inactive | MED50 [8]: 100 mg/kg | Activity [10]: Non-toxic | Activity [11]: Toxic | Activity [5]: inactive | MED50 [6]: 300 mg/kg | Activity [12]: Non-toxic

CCC1(C)CC(=O)NC1=O (stereo unspecified) [ETHOSUXIMIDE]
Activity [13]: inactive | Activity [2]: inactive | Activity [10]: Non-toxic | MED50 [4]: 300 mg/kg | MED50 [14]: 100 mg/kg | Activity [12]: Non-toxic

CCOC(=O)Nc1ccc(N2CCN(c3ccccc3)CC2)cc1
MED50 [8]: 30 mg/kg | Activity [10]: Non-toxic | MED50 [4]: 300 mg/kg | MED50 [14]: 300 mg/kg | MED50 [6]: 300 mg/kg | Activity [12]: Non-toxic

CCOC(=O)Nc1ccc(N2CCN(CC)CC2)cc1
Activity [13]: inactive | Activity [7]: inactive | Activity [2]: inactive | Activity [10]: Non-toxic | Activity [5]: inactive | Activity [12]: Non-toxic

CCOC(=O)Nc1ccc(N2CCN(c3ccc(Cl)cc3)CC2)cc1
MED50 [8]: 100 mg/kg | Activity [15]: Toxic | MED50 [4]: 100 mg/kg | MED50 [14]: 100 mg/kg | MED50 [6]: 300 mg/kg

CCOC(=O)Nc1ccc(N2CCN(C(=O)c3ccco3)CC2)cc1
Activity [7]: inactive | Activity [2]: inactive | Activity [10]: Non-toxic | Activity [5]: inactive | MED50 [6]: 100 mg/kg | Activity [12]: Non-toxic

CCOC(=O)Nc1ccc(N2CCN(c3ccc(C(C)=O)cc3)CC2)cc1
MED50 [8]: 30 mg/kg | Activity [16]: Active | Activity [17]: Active | Activity [10]: Non-toxic | Activity [18]: Active | Activity [19]: Active | MED50 [4]: 100 mg/kg | MED50 [14]: 100 mg/kg | Activity [20]: Active | Activity [21]: inactive | Activity [22]: Active | MED50 [6]: 100 mg/kg | Activity [12]: Non-toxic

CCOC(=O)Nc1ccc(N2CCN(C(c3ccccc3)c3ccccc3)CC2)cc1
Activity [2]: inactive | Activity [10]: Non-toxic | MED50 [4]: 300 mg/kg | Activity [5]: inactive | MED50 [6]: 300 mg/kg | Activity [12]: Non-toxic

CCC1(c2ccccc2)C(=O)NC(=O)NC1=O
Activity [23]: Active

CCOC(=O)Nc1ccc(N2CCN(C)CC2)cc1
Activity [13]: inactive | Activity [7]: inactive | Activity [2]: inactive | Activity [10]: Non-toxic | Activity [5]: inactive | Activity [12]: Non-toxic

O=C1NC(=O)C(c2ccccc2)(c2ccccc2)N1 [PHENYTOIN]
Activity [7]: inactive | MED50 [8]: 30 mg/kg | Activity [5]: inactive | MED50 [6]: 30 mg/kg

CCOC(=O)Nc1ccc(N2CCN(c3ccc(OC)cc3)CC2)cc1
Activity [13]: inactive | MED50 [8]: 100 mg/kg | Activity [10]: Non-toxic | MED50 [4]: 100 mg/kg | Activity [5]: inactive | Activity [12]: Non-toxic

CCOC(=O)Nc1ccc(N2CCN(c3ccccn3)CC2)cc1
TD50 at 0.5 h [1]: 100 mg/kg | Activity [7]: inactive | MED50 [8]: 100 mg/kg | TD50 at 4 h [3]: 100 mg/kg | Activity [5]: inactive | MED50 [6]: 100 mg/kg

CCCC(CCC)C(=O)O [VALPROIC ACID]
Activity [13]: inactive | Activity [2]: inactive | Activity [10]: Non-toxic | MED50 [4]: 300 mg/kg | Activity [5]: inactive | Activity [12]: Non-toxic

CCOC(=O)Nc1ccc(N2CCN(c3ccc(F)cc3)CC2)cc1
Activity [13]: inactive | Activity [7]: inactive | Activity [2]: inactive | Activity [10]: Non-toxic | Activity [5]: inactive | MED50 [6]: 300 mg/kg | Activity [12]: Non-toxic

CCOC(=O)Nc1ccc(N2CCN(Cc3ccccc3)CC2)cc1
Activity [7]: inactive | MED50 [8]: 100 mg/kg | Activity [10]: Non-toxic | Activity [5]: inactive | MED50 [6]: 100 mg/kg | Activity [12]: Non-toxic

NC(=O)N1c2ccccc2C=Cc2ccccc21 [CARBAMAZEPINE]
TD50 at 0.5 h [1]: 100 mg/kg | MED50 [8]: 30 mg/kg | TD50 at 4 h [3]: 300 mg/kg | MED50 [4]: 300 mg/kg | MED50 [14]: 100 mg/kg | MED50 [6]: 100 mg/kg
